Published values gathered from unrelated publications.
Each line is one published result; the experiments were not run side by side.
JAK1 JH2: Tyrosine-protein kinase JAK1, JH2 (JAK1, Homo sapiens, UniProt P23458)
JAK1 JH1: Tyrosine-protein kinase JAK1, JH1 (JAK1, Homo sapiens, UniProt P23458)
JAK1: Tyrosine-protein kinase JAK1 (JAK1, Homo sapiens, UniProt P23458)

Structure (SMILES) | target | test | test system | conditions | measurement | result
O=C(NCc1ncc(C(F)(F)F)cc1Cl)c1ccc2c(c1)C1(CCS(=O)(=O)CC1)[C@@H](C1CC1)N2S(=O)(=O)c1ccc(F)cc1 | JAK1 JH2 | cell-free assay, competition with immobilised ligand |  | 1 µM | remaining binding | 85%
Nc1ncnc2occ(-c3ccc(NC(=O)Nc4cc(C(F)(F)F)ccc4F)cc3)c12 | JAK1 JH1 | cell-free assay, inhibitor |  | 20 µM | remaining signal | 0.9%
CCOc1cc(-c2nncn2C)ccc1Nc1ncc2cc(C)nc(NCC(C)(C)C)c2n1 | JAK1 | enzyme activity, inhibitor, FRET |  | 1 µM | inhibition | < 15%
COc1cc(Cl)c(C(=O)N[C@@H](CN[C@H]2CC[C@@H](N)CC2)Cc2ccc(C#N)cc2)cc1-c1ccc(CN[C@H](C)c2ccc(C)cc2)o1 | JAK1 JH1 | enzyme activity, inhibitor |  | 1 µM | remaining activity | 101%
N[C@H]1CCN(c2nccc(-c3cnn4ncccc34)n2)C1 | JAK1 JH1 | cell-free assay |  | 1 µM | remaining signal | 100%
O=C(Nc1cnn(-c2csc(C(=O)NC3COC3)c2)c1)Nc1c(F)cccc1Cl | JAK1 | enzyme activity, inhibitor |  | 5 µM | remaining activity | 107%
C=CC(=O)Nc1cc(Nc2nccc(Nc3cc(Cl)c(F)cc3C(C)(C)O)n2)c(OC)cc1N1CC[C@@H](N(C)C)C1 | JAK1 | enzyme activity, inhibitor |  | 1 µM | inhibition | 6%
CN(C)C1CCN(CC#Cc2nn(C3CCCC3)c3nc(NCc4ccccc4)ncc23)C1 (stereo not shown) | JAK1 | enzyme activity, inhibitor, FRET |  | 0.1 µM | inhibition | 2%
COc1cc2ncnc(Nc3ccc(Oc4ccccc4)c(C)c3C)c2cc1OC | JAK1 | enzyme activity, inhibitor |  | 1 µM | inhibition | -4%
CS(=O)(=O)Nc1cccc(-c2csc(NC(=O)CSc3nc4nccnc4c(=O)n3CCc3ccccc3)n2)c1 | JAK1 | enzyme activity, inhibitor |  | 10 µM | inhibition | 9%
CC(=O)N1CCC(c2ccc(C(=O)NC(=N)N)cc2C(F)(F)F)CC1 | JAK1 JH2 | cell-free assay, competition with immobilised ligand |  | 1 µM | remaining binding | 100%
COc1cc2ncnc(Nc3ccc(F)c(Cl)c3)c2cc1OCCCN1CCOCC1 | JAK1 | cell-free assay |  | 0.5 µM | remaining signal | 102%
C[C@H](c1cccc(C#N)c1)n1cc(Cl)cc(C(N)=O)c1=N | JAK1 JH1 | cell-free assay, competition with immobilised ligand |  | 1 µM | remaining binding | 57%
COc1cc2nccc(Oc3ccc(NC(=O)c4c5n(n(-c6ccc(F)cc6)c4=O)CCCC5)cc3)c2cc1OC | JAK1 | enzyme activity, inhibitor |  | 0.1 µM | inhibition | -5%
Cc1ccc(NC(=O)c2ccc(C)c(C(F)(F)F)c2)cc1C#Cc1nn(C2CCC(O)CC2)c2ncnc(N)c12 (stereo not shown) | JAK1 JH1 | cell-free assay |  | 10 µM | remaining signal | 3%
C[C@@H]1CCN(c2nccc(-c3cnn4ncccc34)n2)C1 | JAK1 JH1 | cell-free assay |  | 1 µM | remaining signal | 82%

Structure (SMILES) | target | test | test system | conditions | measurement | result
CC(C)(C)c1nc(-c2cccc(NS(=O)(=O)c3c(F)cccc3F)c2F)c(-c2ccnc(N)n2)s1 | JAK1 | enzyme activity, inhibitor, radiometric |  | 1 µM | remaining activity | 84%
COc1cc2c(Nc3ccc(Br)cc3F)ncnc2cc1OCC1CCN(C)CC1 | JAK1 | cell-free assay |  | 0.5 µM | remaining signal | 99.1%
CS(=O)(=O)NCC[C@H](NC(=O)c1cncc2c1cnn2-c1ccc(F)cc1)c1ccnc(S(C)(=O)=O)c1 | JAK1 JH2 | cell-free assay, competition with immobilised ligand |  | 1 µM | remaining binding | 100%
CNc1cc(Oc2cc(C(=O)Nc3cc(N4CCN(C)CC4)cc(C(F)(F)F)c3)ccc2C)ncn1 | JAK1 JH2 | target engagement in cells, inhibitor, chemoproteomics | Huh-7 | 1 µM | inhibition | -25.7%
Cc1cnn2ncc(-c3ccnc(N(C)C)n3)c2c1 | JAK1 | binding |  | 1 µM | remaining binding | 51%
O=C1Nc2ccc(Cl)cc2C1=Cc1cc(Cl)c(O)c(Cl)c1 | JAK1 | cell-free assay |  | 0.5 µM | remaining signal | 103%
CS(=O)(=O)N1CCCC(NC(=O)[C@H](CCC2CCCCC2)NC(=O)c2ccc(CNc3ncnc4c3nnn4-c3ccccc3)cc2)C1 (stereo partly shown) | JAK1 JH2 | cell-free assay, competition with immobilised ligand |  | 0.1 µM | remaining binding | 89%
c1nc2c(Nc3ccc4c(c3)OCCO4)nc(Nc3ccc4c(c3)OCCO4)nc2[nH]1 | JAK1 JH1 | enzyme activity, inhibitor |  | 10 µM | activity vs control | 52%
CC1CCCN1c1nccc(-c2cnn3ncccc23)n1 (stereo not shown) | JAK1 | binding |  | 1 µM | remaining binding | 100%
O=c1nc(-c2ccccn2)sc2ccccc12 | JAK1 JH2 | binding, competition with immobilised ligand |  | 1 µM | remaining binding | 86%
Cc1sc(C(=O)NC2COC2)cc1-n1cc(NC(=O)Nc2c(F)cccc2Cl)cn1 | JAK1 | enzyme activity, inhibitor |  | 10 µM | remaining activity | 72.2%
CC(=O)C1=C(C)N(c2cccc(C(F)(F)F)c2)C(=O)N[C@@H]1c1ccc(C#N)nc1 | JAK1 JH1 | cell-free assay, competition with immobilised ligand |  | 1 µM | remaining binding | 85.9%
Oc1ccc(-c2nc(-c3ccncc3)c(-c3ccc(F)cc3)[nH]2)cc1 | JAK1 | cell-free assay |  | 0.5 µM | remaining signal | 102%
CN(CCCC(F)(F)F)c1nccc(-c2cnn3ncccc23)n1 | JAK1 | binding |  | 1 µM | remaining binding | 100%
Cc1c[nH]c2nccc(Oc3c(F)cc(Nc4cc(Cl)nc(N)n4)cc3F)c12 | JAK1 JH1 | cell-free assay, competition with immobilised ligand |  | 0.1 µM | remaining binding | 80%
